An excerpt weighted towards active compounds, which were near 2.9% of everything screened.
SENP8 block-1: blocks human SENP8 cleavage of Nedd8 substrate. recombinant SENP8, Nedd8 substrate fluorescence. hit rate 0.64% among 360,000. inhibition, % at 20 µM; in the data active = inhibition mostly above about 40%, no sharp cut-off; inactive = mostly below about 27%
HSP90 refold inh: blocks HSP90-mediated luciferase refolding in reticulocyte lysate | Rabbit reticulocyte lysate, luciferase refolding luminescence, 3 h | inhibition, % at 5.6 µM | hit rate 0.91% among 290,000;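 active = inhibition above the screen-wide mean plus 3 SD, computed separately per campaign, cut at about 16% in these data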;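 note: 0% = DMSO wells and 100% = 60 µM geldanamycin wells; inhibitors lower the luminescence because luciferase stays unfolded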
SENP6 block: SENP6 protease inhibition; Q9GZR1; Recombinant SENP6 catalytic domain, aminoluciferin luminescence; inhibition, % at 10 µM; hit rate 1.8% among 330,000; AID 2599;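 active = inhibition above about 50% at the single tested dose, limit read from the data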;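 note: plate controls were DMSO wells with enzyme for no effect and DMSO wells lacking enzyme for full effect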
SENP7 inh: SENP7 protease inhibition. inhibition, % at 5 µM. hit rate 1.5% among 330,000. recombinant SENP7, Z-RLRGG-aminoluciferin luminescence, 40 min. Q9BQF6. AID 434973;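 active = inhibition above about 50% at the single test dose, limit read from the data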;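 note: plate controls were DMSO with enzyme for no effect and no enzyme buffer wells for full effect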
Target sequence (Q9BQF6 706-1050 limits assumed): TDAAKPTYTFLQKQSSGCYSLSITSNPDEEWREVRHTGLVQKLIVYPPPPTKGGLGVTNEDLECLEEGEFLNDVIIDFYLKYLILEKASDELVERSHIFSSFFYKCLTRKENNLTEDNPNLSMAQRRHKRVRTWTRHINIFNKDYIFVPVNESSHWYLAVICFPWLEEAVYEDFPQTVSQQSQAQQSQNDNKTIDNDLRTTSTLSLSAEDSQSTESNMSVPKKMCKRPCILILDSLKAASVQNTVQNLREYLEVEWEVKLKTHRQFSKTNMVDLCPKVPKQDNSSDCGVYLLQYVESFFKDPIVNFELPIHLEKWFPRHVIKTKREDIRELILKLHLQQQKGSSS
SENP1 inh: inhibitors of human SENP1 SUMO protease catalytic domain; Q9P0U3; hit rate 0.21% among 360,000; AID 624204; recombinant SENP1 catalytic domain, CyPet-SUMO1-YPet FRET cleavage; inhibition, % at 10 µM;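 active = inhibition at least 30% at 10 µM, raw YFP signal under a set limit, fluorescence ratio 0.5 to 1.5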;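 note: 0% = enzyme with DMSO and 100% = no enzyme wells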
Target sequence (Q9P0U3 419-644 limits assumed): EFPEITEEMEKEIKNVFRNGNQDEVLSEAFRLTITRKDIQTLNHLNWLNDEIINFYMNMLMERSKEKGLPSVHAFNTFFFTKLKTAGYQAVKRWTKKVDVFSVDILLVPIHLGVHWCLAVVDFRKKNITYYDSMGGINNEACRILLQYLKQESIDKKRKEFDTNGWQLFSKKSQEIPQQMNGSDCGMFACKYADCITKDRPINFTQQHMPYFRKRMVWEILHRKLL
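Test system: human SENP1 catalytic domain; medium: Tris pH 8 buffer plus EDTA, NaCl, BME, BSA, NP40, catalase; incubation: 50 min reaction at room temperature; technique: FRET, CFP and YFP emission; controls: no-enzyme low control and enzyme-plus-DMSO high control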
SENP8 block-2: blocks the human protease SENP8; hit rate 1.2% among 330,000; inhibition, % at 10 µM; purified SENP8, Z-RLRGG-aminoluciferin cleavage, luminescence; Q96LD8; in the data active = inhibition above about 50%
An asterisk follows results filed as active; i = inactive; / = no result given.

SMILES | SENP8 block-1 | HSP90 refold inh | SENP6 block | SENP7 inh | SENP1 inh | SENP8 block-2
CCN1/C(=C/C=C/C2=[N+](CC)c3ccccc3C2(C)C)C(C)(C)c2ccccc21 | 41.2* | / | / | / | 76.5* | /
COc1ccc(NC2Oc3cc4c(cc3C(c3cc(OC)c(OC)c(OC)c3)C2C)OCO4)cc1 (stereo not drawn) | 52.4* | / | / | / | 1.1 | /
O=C(NCC(c1cccnc1)N1CCOCC1)Oc1ccccc1 (stereo not drawn) | 4.5 | -1.9 | 1.4 | 3.7 | -1.4 | -3.2
C[n+]1c2ccccc2nc2ccc(NCCO)cc21 | 89.8* | 6.4 | 81.2* | 41.0 | 14.2 | 71.4*
COc1ccc(-n2nnnc2C(c2cccs2)N2CCC3(CC2)C(=O)NCN3c2ccccc2)cc1 (stereo not drawn) | 11.5 | / | / | / | 0.5 | /
CN1C(=O)/C(=C\c2ccc(N3CCCCC3)o2)C(=O)NC1=S | 16.6 | -0.5 | -22.4 | 14.5 | 87.8* | -5.1
c1cncc(C2Nc3cccc4cccc(c34)N2)c1 | 52.3* | 12.1 | 34.6 | 3.2 | 13.9 | 13.6
CCC(c1nnnn1-c1ccc(OC)cc1)N1CCC2(CC1)C(=O)NCN2c1ccccc1 (stereo not drawn) | 2.1 | / | / | / | 2.1 | /
O=P(/C=C1\OCc2ccccc21)(Oc1ccccc1)Oc1ccccc1 | 4.4 | / | / | / | -0.2 | /
O=c1c2ccccc2nc(/C=C/c2ccccc2O)n1-c1ccccc1O | -147.1 | 0.4 | 2.8 | -1.8 | 49.2* | -2.3
COc1cc(O)c(C(=O)O)c(-c2cc(O)c(O)cc2C)c1 | 65.8* | / | 10.5 | -3.2 | -7.1 | 5.7
COC(=O)C1(F)C(=O)NC(=O)NC1O (stereo not drawn) | 9.7 | / | / | / | 1.1 | /
Nc1c(C(=O)NC2CCCC2)c2nc3ccccc3nc2n1CC1CCCO1 (stereo not drawn) | i | 2.5 | 92.1* | 90.4* | -18.0 | 93.1*
CN1CCN(c2ccc(S(C)(=O)=O)cc2[N+](=O)[O-])CC1 | -2.3 | -0.2 | 8.0 | 5.8 | 0.5 | -2.3
CN1C(=O)/C(=C/c2ccc(N3CCCCCC3)o2)C(=O)NC1=S | 14.8 | 3.8 | -31.6 | 11.0 | 81.4* | 4.9
c1cc2c(cc1N1CCCCC1)C1CC2CCN1 (stereo not drawn) | 3.3 | / | / | / | -1.3 | /
N#CC(c1cccnc1)N1CCOCC1 (stereo not drawn) | 2.5 | 16.2* | 13.1 | -3.7 | 0.2 | -8.9
CN1/C(=C\C=C2C(=O)NC(=O)NC2=O)C(C)(C)c2ccccc21 | 21.6 | 0.9 | -22.5 | 0.9 | -36.1 | -4.9
CN1/C(=C\C=Nc2ccccc2)C(C)(C)c2ccccc21 | -15.1 | -2.9 | 1.0 | 2.2 | -61.6 | 3.2
O=[N+]([O-])c1ccc(N(CCO)CCO)c2c1no[n+]2[O-] | 51.4* | / | / | / | 19.6 | /
CCC(C)(O)C(=O)OC1C(=O)OC2CC3C(C)=CC(O)C(O)C3(C)C3C4(O)OCC23C1C(C)C4O (stereo not drawn) | 31.1 | / | / | / | 2.8 | /
C=Cc1cc(OC)c2c(c1)c(=O)oc1c2cc(OC)c2c(O)ccc(C3OC(C)C(O)C(C)(O)C3O)c21 (stereo not drawn) | -258.1 | / | / | / | -31.0 | /
N#CC(C#N)=NNc1ccc(S(N)(=O)=O)cc1 | 43.5* | 6.8 | 4.9 | 2.8 | 3.0 | -4.4
Cc1cc(N2CCCC2)ccc1C=C(C#N)C#N | 36.1 | 2.2 | 5.2 | 9.0 | -32.0 | -2.0
NC1CC2CCCCC2CC1(O)c1ccccc1 (stereo not drawn) | 11.5 | / | / | / | 0.5 | /
SMILES | SENP8 block-1 | HSP90 refold inh | SENP6 block | SENP7 inh | SENP1 inh | SENP8 block-2
O=c1c2ccccc2[se]n1-c1ccccc1 | -10.7 | 0.2 | 72.2* | 57.9* | -1.1 | 61.2*
CCc1ccc(N2C(=O)NC(=O)/C(=C\c3cccn3CCOc3ccc(C(C)C)cc3)C2=O)cc1 | -16.3 | 31.0* | -8.6 | -3.2 | -24.2 | -6.7
CC1Oc2cc3c(-c4c(O)cc(O)c5c(O)c6c(cc45)OC(C)C(C)C6=O)c(O)cc(O)c3c(O)c2C(=O)C1C (stereo not drawn) | 89.1* | -1.3 | 27.6 | 15.9 | 65.2* | 7.1
CO[C@H]1C=CCCC=CC(=O)O[C@H]([C@H](C)C(=O)CCCC2CC(=O)NC(=O)C2)C(C)=C[C@@H](C)[C@@H]1O | 18.6 | / | / | / | 1.3 | /
O=c1c2ccccc2nc(/C=C/c2ccccc2F)n1-c1ccccc1O | -29.7 | 0.4 | -1.6 | 1.4 | 1.6 | -3.1
O=c1c2ccccc2nc(-c2ccccc2)n1-c1ccccc1 | 4.5 | 3.9 | -0.1 | -5.3 | 2.9 | 5.4
CN1CCN(c2ccc([N+](=O)[O-])c3no[n+]([O-])c23)CC1 | 69.2* | 4.7 | / | / | 83.7* | /
COC1CC2C=C(C)C=CC=CC(=O)NC(c3ccccc3)CC=CCCC(O)CC(=O)C2=C1O (stereo not drawn) | -9.7 | / | / | / | -11.9 | /
O=C1NCN(c2ccccc2)C12CCN(C(c1ccnc3ccccc13)c1nnnn1-c1ccc3c(c1)OCCO3)CC2 (stereo not drawn) | 18.5 | / | / | / | 3.4 | /
C[C@@]12CC[C@@H](c3cc4c(cc3C1)OCO4)N2c1ccccc1 | 20.3 | / | / | / | 3.1 | /
N#CC(C#N)=Cc1ccc(C=C(C#N)C#N)cc1 | -6.1 | 48.7* | / | / | 21.1 | /
CN1/C(=C\C=C\C2=[N+](C)c3ccc4ccccc4c3C2(C)C)C(C)(C)c2ccccc21 | / | 8.2 | 58.9* | 24.4 | / | 35.5
Nc1c(C(=O)NCC2CCCO2)c2nc3ccccc3nc2n1Cc1ccco1 (stereo not drawn) | -467.6 | 1.0 | 4.8 | -2.2 | -39.2 | -5.7
COc1cc(C2c3cc4c(cc3CC3COC(=O)C32)OCO4)cc(OC)c1OC (stereo not drawn) | 8.2 | / | 12.4 | 7.6 | -1.8 | -0.7
c1ccc(-c2ccc(CN3Cc4ccccc4-n4nncc4C3)cc2)cc1 | -0.6 | / | / | / | 0.0 | /
C/C(CC(c1ccccc1)c1c(O)c2ccccc2oc1=O)=N\Nc1ccc([N+](=O)[O-])cc1[N+](=O)[O-] (stereo not drawn) | -2.9 | 1.4 | 94.6* | -6.2 | 2.6 | -4.3
O=C1CCCC2=C1C(c1cccnc1)Nc1ccccc1N2 (stereo not drawn) | 30.0 | 1.8 | -18.3 | -11.6 | 1.6 | -2.1
CNc1ccc2nc3ccccc3[n+](C)c2c1 | 71.8* | 3.7 | 66.2* | 29.7 | -3.1 | 47.1
CCn1nc(-c2ccccc2)nc2c(=O)n(C)c(=O)nc1-2 | 17.1 | 83.4* | 88.9* | 96.2* | -1.5 | 91.8*
C=CCN1C(=O)/C(=C\c2ccc(N3CCOCC3)o2)C(=O)NC1=S | 26.7 | -0.7 | -14.7 | 3.3 | 40.0* | -3.3
Cc1ccc(C(O)(C(=O)OC(C)C)C(O)c2ccc(F)cc2)cc1 (stereo not drawn) | 25.4 | / | / | / | 1.7 | /
Cc1nc2ccccn2c1P(=S)(c1ccccc1)c1ccccc1 | 6.5 | / | / | / | 0.3 | /
CC(=O)OC1CC2OC3C=C(C)CCC3(C)C1(C)C21CO1 (stereo not drawn) | 20.9 | / | / | / | 1.7 | /
COC(=O)C1=C(C(=O)OC)SC2(S1)C(C(=O)OC)=C(C(=O)OC)Sc1c2ssc1=O | 42.8* | / | / | / | 7.8 | /
CCN(CCO)c1ccc(N=Cc2c(O)n(C)c(=S)[nH]c2=O)cc1 | 55.3* | 1.6 | 40.1 | 54.3* | 79.8 | 8.3

Screening results from PubChem.
